ChEMBL document CHEMBL3259728, “Design, synthesis and biological evaluation of some novel substituted quinazolines as antitumor agents” (2014)

test system: MDA-MB-231; assay: Growth inhibition of human MDA-MB-231 cells at 10 uM after 48 hrs by SRB assay; format: functional; details: MDA-MB-231, 48 h, read-out: GI
Summary of the method: (§1)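 NCI-60 primary one-dose screen run at the US NCI, with human tumour lines from nine cancer types. Compound added once at 10^-5 M, followed by 48 h incubation. End point was sulforhodamine B protein staining read spectrophotometrically. Result given as percent growth of treated cells against untreated controls, reported as % growth inhibition.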

SMILES | inhibition of growth at 10 µM
Cc1ccc(-c2nc3ccc(Cl)cc3c(=O)n2/N=C/c2ccccc2)cc1 | 41%

test system: DU-145; assay: Growth inhibition of human DU145 cells at 10 uM after 48 hrs by SRB assay; format: functional; details: DU-145, 48 h, read-out: GI; summary of the method: as §1

SMILES | inhibition of growth at 10 µM
Cc1ccc(-c2nc3ccc(Cl)cc3c(=O)n2/N=C/c2ccccc2)cc1 | 27%

test system: not listed separately; assay: Growth inhibition of human HCC2998 cells at 10 uM after 48 hrs by SRB assay; format: functional; details: HCC 2998, 48 h, read-out: GI; summary of the method: as §1

SMILES | inhibition of growth at 10 µM
Cc1ccc(-c2nc3ccc(Cl)cc3c(=O)n2/N=C/c2ccccc2)cc1 | < 10%

test system: SR; assay: Growth inhibition of human SR cells at 10 uM after 48 hrs by SRB assay; format: functional; details: read-out: GI; summary of the method: as §1

SMILES | inhibition of growth at 10 µM
Cc1ccc(-c2nc3ccc(Cl)cc3c(=O)n2/N=C/c2ccccc2)cc1 | 20%

test system: TK-10; assay: Growth inhibition of human TK10 cells at 10 uM after 48 hrs by SRB assay; format: functional; details: TK-10, 48 h, read-out: GI; summary of the method: as §1

SMILES | inhibition of growth at 10 µM
Cc1ccc(-c2nc3ccc(Cl)cc3c(=O)n2/N=C/c2ccccc2)cc1 | 26%

test system: not listed separately; assay: Growth inhibition of human SF539 cells at 10 uM after 48 hrs by SRB assay; format: functional; details: SF-539, 48 h, read-out: GI; summary of the method: as §1

SMILES | inhibition of growth at 10 µM
Cc1ccc(-c2nc3ccc(Cl)cc3c(=O)n2/N=C/c2ccccc2)cc1 | 22%

test system: not listed separately; assay: Growth inhibition of human LOXIMVI cells at 10 uM after 48 hrs by SRB assay; format: functional; details: LOX IMVI, read-out: GI; summary of the method: as §1

SMILES | inhibition of growth at 10 µM
Cc1ccc(-c2nc3ccc(Cl)cc3c(=O)n2/N=C/c2ccccc2)cc1 | 11%

test system: not listed separately; assay: Growth inhibition of human UACC257 cells at 10 uM after 48 hrs by SRB assay; format: functional; details: UACC-257, 48 h, read-out: GI; summary of the method: as §1

SMILES | inhibition of growth at 10 µM
Cc1ccc(-c2nc3ccc(Cl)cc3c(=O)n2/N=C/c2ccccc2)cc1 | < 10%

test system: not listed separately; assay: Growth inhibition of human OVCAR4 cells at 10 uM after 48 hrs by SRB assay; format: functional; details: OVCAR-4, 48 h, read-out: GI; summary of the method: as §1

SMILES | inhibition of growth at 10 µM
Cc1ccc(-c2nc3ccc(Cl)cc3c(=O)n2/N=C/c2ccccc2)cc1 | 86%

test system: not listed separately; assay: Growth inhibition of human BT549 cells at 10 uM after 48 hrs by SRB assay; format: functional; details: BT-549, 48 h, read-out: GI
Summary of the method: (§2)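 NCI primary one-dose screen. A single concentration of 10^-5 M was added to the cell culture, followed by 48 h incubation and an SRB protein-dye endpoint read spectrophotometrically. Results are growth percentage relative to untreated control cells, reported as % growth inhibition.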

SMILES | inhibition of growth at 10 µM
Cc1ccc(-c2nc3ccc(Cl)cc3c(=O)n2/N=C/c2ccccc2)cc1 | < 10%

test system: 786-0; assay: Growth inhibition of human 786-0 cells at 10 uM after 48 hrs by SRB assay; format: functional; details: 786-0, 48 h, read-out: GI; summary of the method: as §2

SMILES | inhibition of growth at 10 µM
Cc1ccc(-c2nc3ccc(Cl)cc3c(=O)n2/N=C/c2ccccc2)cc1 | 30%

test system: PC-3; assay: Growth inhibition of human PC3 cells at 10 uM after 48 hrs by SRB assay; format: functional; details: PC-3, 48 h, read-out: GI; summary of the method: as §1

SMILES | inhibition of growth at 10 µM
Cc1ccc(-c2nc3ccc(Cl)cc3c(=O)n2/N=C/c2ccccc2)cc1 | 30%

test system: HT-29; assay: Growth inhibition of human HT-29 cells at 10 uM after 48 hrs by SRB assay; format: functional; details: HT-29, 48 h, read-out: GI; summary of the method: as §1

SMILES | inhibition of growth at 10 µM
Cc1ccc(-c2nc3ccc(Cl)cc3c(=O)n2/N=C/c2ccccc2)cc1 | 17%

test system: NCI-H226; assay: Growth inhibition of human NCI-H226 cells at 10 uM after 48 hrs by SRB assay; format: functional; details: NCI-H226, 48 h, read-out: GI; summary of the method: as §1

SMILES | inhibition of growth at 10 µM
Cc1ccc(-c2nc3ccc(Cl)cc3c(=O)n2/N=C/c2ccccc2)cc1 | 14%

test system: not listed separately; assay: Growth inhibition of human RXF393 cells at 10 uM after 48 hrs by SRB assay; format: functional; details: RXF 393, 48 h, read-out: GI; summary of the method: as §1

SMILES | inhibition of growth at 10 µM
Cc1ccc(-c2nc3ccc(Cl)cc3c(=O)n2/N=C/c2ccccc2)cc1 | < 10%

test system: NCI-H522; assay: Growth inhibition of human NCI-H522 cells at 10 uM after 48 hrs by SRB assay; format: functional; details: NCI-H522, 48 h, read-out: GI; summary of the method: as §1

SMILES | inhibition of growth at 10 µM
Cc1ccc(-c2nc3ccc(Cl)cc3c(=O)n2/N=C/c2ccccc2)cc1 | 52%

test system: U-251; assay: Growth inhibition of human U251 cells at 10 uM after 48 hrs by SRB assay; format: functional; details: U-251, 48 h, read-out: GI; summary of the method: as §1

SMILES | inhibition of growth at 10 µM
Cc1ccc(-c2nc3ccc(Cl)cc3c(=O)n2/N=C/c2ccccc2)cc1 | 88%

test system: not listed separately; assay: Growth inhibition of human OVCAR8 cells at 10 uM after 48 hrs by SRB assay; format: functional; details: OVCAR-8, 48 h, read-out: GI; summary of the method: as §1

SMILES | inhibition of growth at 10 µM
Cc1ccc(-c2nc3ccc(Cl)cc3c(=O)n2/N=C/c2ccccc2)cc1 | 73%
